Data published in the RNAGym collection of RNA variant scans (doi:10.1126/science.aae0568).
Variants at the floor of the assay were thinned out.

B1: tRNA (parent)
chain: GUUCCGUUGGCGUAAUGGUAACGCGUCUCCCUCCUAAGGAGAAGACUGCGGGUUCGAGUCCCGUACGGAACG

Variants of: B1
Experiment: yeast fitness relative to wild type (ratio to wild type); higher = fitter; tRNA-Arg(CCU), competitive growth, 37 C, YPD
Method in brief: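 Amplicons of the tRNA-Arg(CCU) gene were sequenced, 100-nucleotide paired-end, from the start population and from each end population of a pooled yeast competition. The competition, in six parallel replicates, lasted 24 hours in YPD at 37°C. Fitness relative to wild type was calculated from changes in genotype frequencies. Genotypes had to have ≥ 100 starting reads, and estimates < 0.5 were set to 0.5.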

Row | Variant | yeast fitness
1 | A20C A36U | 0.635
2 | A20C A36C | ≤ 0.5
3 | U19G U59C A69C | 0.658
4 | A20C C24G C29G A65G | ≤ 0.5
5 | U19G C30A A43U | 0.601
6 | A20C C34U A40G A57C G67C | ≤ 0.5
7 | U19G C49U C62A A69G | ≤ 0.5
8 | U19G G58A C66U | 0.857
9 | U19G G38C A70U | 0.501
10 | U19G A43U C61G | 0.559
11 | U19C G56C A57G G68U | ≤ 0.5
12 | A20C C29U A37G A69U | 0.526
13 | A20C C30G C55A G67A | ≤ 0.5
14 | U19G U32C G52A G58C | ≤ 0.5
15 | U19C U32C C60A C61A | 0.731
16 | U19G A20U G56A | 0.789
17 | A20C A65C C66U | 0.619
18 | A20C C27A C30A C31U G52A | ≤ 0.5
19 | U19G C33U A40C A45C | ≤ 0.5
20 | A20C C30A A37G U59A | ≤ 0.5
21 | A20C A36U A65U | ≤ 0.5
22 | A20C C34U C60A C66U | 0.605
23 | A20C C22G C29A C30G | 0.616
24 | A20C C29U C31G C61G | ≤ 0.5

Row | Variant | yeast fitness
25 | A20C A37C A43G U54A | ≤ 0.5
26 | U19G C22U A70G | 0.624
27 | U19G | 0.975
28 | A20C C30A A45U C60U | ≤ 0.5
29 | U19C G56C | 0.67
30 | A20C C31G C61G A65G | ≤ 0.5
31 | U19G U28C A37G C66U A69U | 0.524
32 | A20C C24A | 0.751
33 | A20C C24U | 0.798
34 | U19G C22U C31U A40U C55G A65C | ≤ 0.5
35 | A20C C29A G51C | ≤ 0.5
36 | A20C A40U A43U A70U | ≤ 0.5
37 | U19C U35C | 0.81
38 | A20C C29U C34A C46A G50A A57U G58A C66U | ≤ 0.5
39 | A20C C30A A57U | ≤ 0.5
40 | A20C C29G U35C | ≤ 0.5
41 | A20C A42C G58C | 0.52
42 | U19G C49G | 0.69
43 | U19G G39A | 1.07
44 | U19G G39C | 0.75
45 | U19G A57G A70U | 0.731
46 | U19G C30A A45U G56A G58C A69U | ≤ 0.5
47 | A20C A37C C49G | ≤ 0.5
48 | A20C C30A A70G | 0.588

Row | Variant | yeast fitness
49 | A20C C33A G48A C66U A70G | ≤ 0.5
50 | U19C G51C C66U | ≤ 0.5
51 | U19G G41C A43U | 0.512
52 | U19G A20U U53G | ≤ 0.5
53 | A20C C62G | 0.618
54 | A20C C62A | 0.831
55 | A20C C62U | 0.923
56 | A20C C24U A43C | ≤ 0.5
57 | A20C A43C A57C | ≤ 0.5
58 | U19G C66U | 0.831
59 | U19G C66A | 0.53
60 | A20C A37C A43G | 0.57
61 | U19G G25A | 0.958
62 | U19G C29U G39C A42U G67A | 0.537
63 | U19G G25A G39A | 0.597
64 | U19C U28A C55G | ≤ 0.5
65 | A20C C24A C60G | ≤ 0.5
66 | U19G C46A | 0.932
67 | U19G C46U | 0.962
68 | A20C C29U G50C | ≤ 0.5
69 | A20C C61G C62A | ≤ 0.5
70 | A20C C24U C55U | ≤ 0.5
71 | A20C C24U C55G | 0.643
72 | A20C C49A | 0.575

Row | Variant | yeast fitness
73 | A20C C27U C34G | 0.581
74 | A20C C33U G41A | ≤ 0.5
75 | A20C C61G | 0.747
76 | A20C C61A | 0.779
77 | U19G A43C U53C C55G C66U | ≤ 0.5
78 | A20C A40U A43C | 0.699
79 | A20C C29U U32A A70U | ≤ 0.5
80 | A20C C49U A70G | 0.748
81 | U19C U64G | 0.789
82 | U19C U64A | 0.898
83 | U19C U64C | 0.893
84 | U19G A21U C29G A37U | ≤ 0.5
85 | U19G A21C C55G U59A | ≤ 0.5
86 | A20C A21G G23A C66A | ≤ 0.5
87 | A20C C34G G68C | ≤ 0.5
88 | A20C C27U | 1.02
89 | U19G A43U A65G G68A | 0.512
90 | U19G A20U G58C | 0.716
91 | U19G U59A A69U | ≤ 0.5
92 | A20C C34U G52A C62U | ≤ 0.5
93 | A20C C31A C60U | ≤ 0.5
94 | A20C C33A G41C C49G A70U | 0.575
95 | A20C A65U | 0.722
96 | A20C A65G | 0.936

Row | Variant | yeast fitness
97 | A20C C22U C29G G41C C49G U53A C66U | ≤ 0.5
98 | U19G A65G A70C | 0.733
99 | U19G A36C | 0.529
100 | A20C C31G U47C G58C | ≤ 0.5
101 | A20C C24U A42U U59C A69U | 0.535
102 | U19C U28C | 0.992
103 | U19G G48A C49A | 0.574
104 | A20C A45U | 0.8
105 | A20C A45G | 0.853
106 | A20C C30G C62U | 0.554
107 | A20C A36U A45C C49G | ≤ 0.5
108 | A20C A21G G58C | 0.698
109 | U19G G25A G67A | 0.934
110 | A20C C33U A43C G48C | 0.525
111 | U19C U35A G38A A42G A69G A70G | ≤ 0.5
112 | A20C A37G G56C C66U | ≤ 0.5
113 | A20C C31U U53A | ≤ 0.5
114 | A20C A21U C33G A57C | ≤ 0.5
115 | A20C C55A | 0.699
116 | A20C C29G | 0.609
117 | A20C C46A C61U C66U | ≤ 0.5
118 | U19G C49U A69C | ≤ 0.5
119 | A20C C24U C34G | 0.506
120 | A20C C30A C33U C34G G38C C62A | ≤ 0.5

Row | Variant | yeast fitness
121 | U19G U35C A43U A65G G68A | ≤ 0.5
122 | A20C A21C C62G | ≤ 0.5
123 | U19C U26A | 0.945
124 | U19G C22G C34U | 0.559
125 | A20C A42C C60A | ≤ 0.5
126 | A20C A57C | 0.601
127 | A20C A57G | 0.757
128 | A20C A57U | 0.81
129 | A20C C31U A42U | 0.643
130 | A20C C31U G68C | 0.609
131 | A20C C62U A70G | 0.733
132 | A20C A36U A45U U53A | ≤ 0.5
133 | U19G C22U C31U A40U | 0.586
134 | A20C A37C G63A | ≤ 0.5
135 | A20C C34A G50C C61U | ≤ 0.5
136 | U19G A45C A70U | 0.557
137 | A20C C31U A40G G52C G67C | ≤ 0.5
138 | A20C C33U | 0.816
139 | U19G C49U C60A | ≤ 0.5
140 | A20C C62U A65G | 0.593
141 | U19G G58C | 1.03
142 | A20C C49A U54A G58A C60A | 0.593
143 | U19G C33U C34U | ≤ 0.5
144 | U19C U26A C46U | 0.901

Row | Variant | yeast fitness
145 | U19G A21U C46U | 0.809
146 | A20C A70C | 0.862
147 | U19C U26A G67C | 0.57
148 | A20C C22U A65G | 0.596
149 | A20C C27U A36G A65G G67A | 0.542
150 | A20C A21U C27G U35G C46A A70C | ≤ 0.5
151 | A20C A69C | 1.13
152 | A20C A69G | 1.01
153 | A20C C27A G52C | 0.595
154 | A20C C46U G50A G67C A70U | ≤ 0.5
155 | U19G U64A A65G G67U | 0.606
156 | A20C A21G C66U | 0.737
157 | U19G C22U C31U A40U A69U | 0.569
158 | A20C A36G C55U | 0.556
159 | U19G G51C | 0.537
160 | A20C A45U A65G | 0.58
161 | U19C G67U A69G | 0.751
162 | A20C C24U A40G A42U G50A G51C A70C | ≤ 0.5
163 | U19G C29U A40C A65G | ≤ 0.5
164 | A20C C22U C33U C66A | ≤ 0.5
165 | U19G C49U U54C C62A | ≤ 0.5
166 | U19G C49U G50U | ≤ 0.5
167 | U19G U32G U53G | ≤ 0.5
